1 compound from ChEMBL document CHEMBL4428026, “Discovery of New Monocarbonyl Ligustrazine-Curcumin Hybrids for Intervention of Drug-Sensitive and Drug-Resistant Lung Cancer” (J Med Chem, 2016) can be followed below.

For data set [1], the system named is A549. The experiment in a line: Antiproliferative activity against human A549 cells after 72 hrs by MTT assay. The data set is classed as functional, cell-based. Conditions: A549, 72 h. Put shortly:
(§1)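 Cells (A549, A549/DDP, SPC-A-1, LTEP-G-2, non-tumor bronchial epithelial HBE) were exposed in triplicate to vehicle or compound for 72 h. MTT (5 mg/mL in PBS) was then added for 4 h, formazan was dissolved in DMSO, and absorbance was read at 570 nm. IC50 values were derived from viability.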
In general terms: Tetrazolium dyes change colour on reduction, which living cells bring about.

The subject of data set [2] is A549/CDDP. Briefly: Antiproliferative activity against human A549/CDDP cells after 72 hrs by MTT assay. The data set is classed as functional, cell-based. The procedure, abridged: as §1
Data set [3] can be described thus: Antiproliferative activity against human SPC-A1 cells after 72 hrs by MTT assay. The conditions noted are these: SPCA1, 72 h. The data set is classed as functional, cell-based. The procedure, abridged: as §1
Data set [4] relates to A549/CDDP. Briefly: Induction of apoptosis in human A549/CDDP cells assessed as increase in cleaved PARP level at 0.6 to 1.2 uM after 24 hrs by Western blot method. It counts as functional, cell-based. The procedure, abridged:
(§2)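 Cells were plated at 1 × 10^6/well overnight, then treated 24 h with vehicle DMSO (0.1%, v/v) or compound (A549, 2.1 or 4.2 µM; A549/DDP, 0.6 or 1.2 µM). Lysis was at 4 °C. Lysates were run on SDS-PAGE (7.5% gel, 20 µg/lane) and immunoblotted with ECL detection; phospho-Akt Ser473 and phospho-ERK Thr202/Tyr204 were probed. Bands were normalized to GAPDH (TrxR, Trx) or β-actin. Three independent experiments were run.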
(Immunoblotting shows a protein as a band on a membrane.)

Data set [5] has as its system A549. Briefly: Inhibition of ERK phosphorylation in human A549 cells at 2.1 to 4.2 uM after 24 hrs by Western blot method. The data set is classed as cell-based. The procedure, abridged:
as §2

The subject of data set [6] is A549/CDDP. The experiment in a line: Inhibition of ERK phosphorylation in human A549/CDDP cells at 0.6 to 1.2 uM after 24 hrs by Western blot method. It counts as cell-based. The procedure, abridged:
as §2

Data set [7] in a line: Acute toxicity in ICR mouse assessed as mortality at 200 to 400 mg/kg, ip measured at 4 hr post treatment. The data set is classed as organism-based. Conditions: in vivo. Put shortly:
(§3)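 Male and female ICR mice (7 weeks), randomized, 10 per group, given one intraperitoneal dose at 200, 250, 300, 350, 400 or 450 mg/kg. Animals were watched for abnormal behaviour and deaths up to two weeks. Deaths were tallied at 1 h, 4 h, day 3 and days 4-14, with survival on day 14. LD50 was calculated with 95% confidence limits.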

A short description of data set [8]: Acute toxicity in ICR mouse assessed as survival at 400 mg/kg, ip measured on day 14. The conditions noted are these: in vivo. It counts as organism-based. Put shortly: as §3
The nature of data set [9]: Toxicity in BALB/c nude mouse xenografted with human A549/CDDP cells assessed as body weight at 40 mg/kg, ip administered daily for 15 consecutive days measured on day 15 (reference value: 21 +/- 1.28 g). The conditions noted are these: in vivo. The data set is classed as organism-based. The procedure, abridged: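 Athymic BALB/c nude mice of both sexes, 4-5 weeks, inoculated subcutaneously with A549/DDP cells (1 × 10^7/mouse). Once tumors reached 180-200 mm3, mice were randomized and given ip dosing daily for 15 consecutive days. Vehicle was PBS/DMSO/cremophor-EL (8:1:1), given at the same volume to controls. Body weight was recorded on day 1 and day 15. Reported as mean ± SD, n = 8.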
(Xenograft models place foreign cells or tissue in a host animal.)

The subject of data set [10] is A549/CDDP. The experiment in a line: Anticancer activity against human A549/CDDP cells xenografted in BALB/c nude mouse assessed as tumor growth inhibition at 40 mg/kg, ip administered daily for 15 consecutive days measured every 3 days. It counts as functional. The conditions noted are these: 15 days, read-out: TGI. The procedure, abridged:
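Both sexes of athymic BALB/c nude mice (4-5 weeks) were inoculated subcutaneously with A549/DDP cells (1 × 10^7/mouse). Once tumors reached 180-200 mm3, mice were randomized (n = 8). They received ip dosing daily for 15 consecutive days, with vehicle PBS/DMSO/cremophor-EL (8:1:1). Tumors were measured by caliper and volume was taken as width2 × length/2. Growth inhibition was taken from tumor weight (w/w).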

pIC50: −log10 of the molar value. Active and inactive are the calls of the source. The calls are words filed in the database; no cut-off is given here.

By pIC50 is commonly meant −log10 of the IC50, conventionally taken in molar units. Read a low pIC50 as a large IC50. As to `COc1cc(/C=C/C(=O)/C=C/c2nc(C)c(C)nc2C)ccc1O`, the pIC50 is 5.66 in the data set on A549 [1], 6.22 in the data set on A549/CDDP [2] and 5.51 in data set [3]. For the same compound, the result with A549/CDDP [4] was Active. For the same compound, the inhibition result with A549 [5] and in the data set on A549/CDDP [6] was “Active” in each case. In addition, the results for the Activity entry in data set [7] and in data set [9] were “Non-Toxic” and 19.6 g, respectively. Besides, the survival at 14 day in data set [8] came to 10%. For the same compound, the inhibition in vivo at 40 mg/kg with A549/CDDP [10] was found to be 67%.
